ChEMBL document CHEMBL4196182, “Hexaricins, Pradimicin-like Polyketides from a Marine Sediment-Derived Streptosporangium sp. and Their Antioxidant Effects” (J Nat Prod, 2018)

Legend:
Assay type in all cases: functional
[1] = Antioxidant activity assessed as superoxide anion radical scavenging activity incubated for 20 mins measured every 30 secs for 5 mins in presence of pyrogallol
[2] = Antioxidant activity assessed as hydroxyl radical scavenging activity incubated for 10 mins in presence of salicylic acid
How it was run: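 Modified Smirnoff method. Equal volumes of sample in MeOH, FeSO4 (6 mM) and ethanolic salicylic acid (6 mM), then H2O2 (6 mM), giving final sample levels of 0.2−1 mg/mL. Held 10 min at room temperature, then read at 510 nm. Scavenging % uses blanks with and without H2O2 against the negative control. EC50 taken at 50% scavenging. Repeated at least three times, mean ± standard deviation.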

[3] = Antioxidant activity assessed as DPPH radical scavenging activity incubated for 30 mins by UV/visible spectrophotometric analysis
How it was run: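 Test samples in MeOH at 1.875−120 μg/mL reacted with DPPH in MeOH (negative control DPPH 0.1 mM). Absorbance read at 517 nm; scavenging % computed against the DPPH-only control, correcting for sample absorbance without DPPH. EC50 is the concentration giving 50% scavenging. Independent repeats at least three times, reported as mean ± standard deviation.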

| Structure (SMILES) | EC50 [1] [µM] | EC50 [2] [µM] | EC50 [3] [µM] |
| --- | --- | --- | --- |
| COc1c2c(c(O)c3c1[C@H](O)Cc1cc(CC(C)=O)c(C(=O)O)c(O)c1-3)C(=O)c1cccc(O)c1C2=O | 681 | 840 | 25 |
| COc1c2c(c(O)c3c1C(=O)c1c(O)cccc1C3=O)-c1c(cc3c(c1O)C(=O)OC(C)(O)C3)CC2 (centres undefined) | 83 | 619 | 2.9 |
| CCC(=O)O[C@@H]1Cc2cc3c(c(O)c2-c2c(O)c4c(c(OC)c21)C(=O)c1c(O)cccc1C4=O)C(=O)O[C@H](C)C3 | 754 | 831 | 30 |
| COc1c2c(c(O)c3c1[C@H](O)Cc1cc4c(c(O)c1-3)C(=O)O[C@H](C)C4)C(=O)c1cccc(O)c1C2=O | 589 | 723 | 21 |
| COc1c2c(c(O)c3c1C(=O)c1c(O)cccc1C3=O)-c1c(cc3c(c1O)C(=O)OC(C)(OC)C3)CC2 (centres undefined) | 139 | 519 | 2.7 |
| COc1c2c(c(O)c3c1[C@H](OC(=O)C(C)C)Cc1cc4c(c(O)c1-3)C(=O)O[C@H](C)C4)C(=O)c1cccc(O)c1C2=O | 746 | 804 | 30 |
| COc1c2c(c(O)c3c1C(=O)c1c(O)cccc1C3=O)-c1c(cc3c(c1O)C(=O)O[C@H](C)C3)CC2 | 1100 | 1530 | 42 |
| CC(C)(C)c1cc(O)ccc1O [E319] | 482 | 1920 | 10 |
